From PubChem
Rows were chosen to be rich in hits. Some 3.1% of all compounds tested hit in one or more screens of this group.
KCNK9 inh = KCNK9 potassium channel inhibitors, primary screen, HEK293 cells, thallium flux | Potassium channel subfamily K member 9 (Homo sapiens), Q9NPC2 | FluxOR thallium flux fluorescence; stronger effect = lower value | B-score at 10 µM | hit rate 1.2% among 310,000;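 active = ratio B-score over 3 SD below the library mean, with starting fluorescence within 5 SD of its mean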;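 note: negative B-score means less thallium flux so channel inhibition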
hERG protect = hERG rescue from dofetilide block, primary screen, cell-based, CHO-hERG, FluxOR thallium flux, dofetilide IC70; dofetilide IC70 present; hit rate 0.51% among 310,000; Voltage-gated inwardly rectifying potassium channel KCNH2 (Homo sapiens), Q12809; activation (rescue from dofetilide block), less the hit threshold, % at 10 µM;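 active = activation above the mean of controls blocked by dofetilide plus 5 SD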;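 note: thallium influx through hERG after potassium depolarization seen as dye fluorescence rise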
KCNQ1 pot = potentiators or activators of KCNQ1 channel, primary screen, cell-based, thallium flux, high-throughput; Potassium voltage-gated channel subfamily KQT member 1 (Homo sapiens), P51787; CHO-K1 KCNQ1, thallium flux FluxOR fluorescence; stronger effect = higher value; B-score at 10 µM; hit rate 0.35% among 310,000; AID 2648, 2010;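 active = fluorescence ratio B-score, a plate-corrected score, at least three library SD, with initial intensity B-score within 5 SD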
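System: Stable KCNQ1 CHO-K1 line | Incubation: 90 min dye loading and 20 min compound exposure, both at room temperature | Measure: Ratio B score | Medium: Assay buffer for compound exposure, DMSO matched across wells | Compound dosing: Single-concentration screen | Probe or stimulus: K+/Tl+ depolarizing stimulus | Measured by: Kinetic FluxOR fluorescence, 10 s baseline plus 110 s post-stimulus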
KCNQ1 inh = inhibitors of human KCNQ1 channel, primary screen, cell-based, thallium flux, high-throughput. hit rate 1.3% among 310,000. CHO-K1 KCNQ1, FluxOR thallium flux fluorescence; stronger effect = higher value. B-score at 10 µM. Potassium voltage-gated channel subfamily KQT member 1 (Homo sapiens), P51787;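 active = compounds whose thallium flux B-score, printed positive for inhibition, exceeds three library SD while starting fluorescence stays within three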;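 note: channel opened by potassium depolarization with thallium stimulus after 20 min compound exposure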
KCNK3 block = human KCNK3 channel inhibitors, primary screen, CHO cells, FluxOR thallium flux, B-score; Potassium channel subfamily K member 3 (Homo sapiens), O14649; FluxOR fluorescence; stronger effect = lower value; B-score at 10 µM; hit rate 0.84% among 340,000;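 active = B-score under library mean minus 4 SD, starting fluorescence ratio at most library mean plus 5 SD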;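 note: more negative B-score means stronger inhibition of thallium flux through KCNK3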
KCNK9 inh conf = KCNK9 potassium channel inhibitors, confirmation, HEK293 cells, thallium flux, duplicate | shares compounds with KCNK9 inh | hit rate 43% among 4,900 | AID 492992, 2010 | inhibition, % at 10 µM | FluxOR thallium flux fluorescence;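 active = thallium signal inhibited by more than 5 SD of the compound-free buffer control wells, on both duplicate plates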;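 note: 0% = assay buffer control wells without compound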
Kir2-1 spec = mouse Kir2.1 channel inhibition, confirmation, selectivity assay for KCNK9 modulator project, cell-based, HEK293, thallium flux; shares compounds with KCNK9 inh; Kir2.1 cells, FluxOR thallium flux fluorescence; inhibition, % at 10 µM; hit rate 4% among 4,900; AID 492993, 2010;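 active = thallium signal drop more than 5 SD beyond the mean of the no-compound control wells, seen in both duplicate plates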;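 note: signal is fluorescence rise after thallium addition divided by baseline fluorescence; plate controls were assay buffer only for no effect and full block by chlorpromazine control for full effect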
Target sequence (P35561 whole entry, looked up): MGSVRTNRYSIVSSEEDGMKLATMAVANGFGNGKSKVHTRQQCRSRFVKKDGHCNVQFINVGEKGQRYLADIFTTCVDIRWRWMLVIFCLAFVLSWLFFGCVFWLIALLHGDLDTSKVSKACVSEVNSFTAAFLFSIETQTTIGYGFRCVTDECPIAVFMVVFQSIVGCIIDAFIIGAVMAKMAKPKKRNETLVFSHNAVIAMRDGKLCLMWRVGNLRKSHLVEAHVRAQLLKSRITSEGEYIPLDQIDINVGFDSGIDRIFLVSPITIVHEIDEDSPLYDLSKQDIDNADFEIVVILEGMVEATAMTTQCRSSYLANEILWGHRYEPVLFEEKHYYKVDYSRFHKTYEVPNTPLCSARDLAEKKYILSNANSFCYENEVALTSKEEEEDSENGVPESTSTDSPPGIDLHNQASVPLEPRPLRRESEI
KCNK9 uninduced = thallium flux in non-induced HEK293 cells, confirmation, counter-screen for KCNK9 inhibitor project, cell-based, second counter screen, non-induced KCNK9-HEK293; shares compounds with KCNK9 inh; FluxOR thallium flux; inhibition, % at 10 µM; hit rate 40% among 4,900; AID 492997, 2010;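 active = thallium signal drop beyond 5 SD of the untreated control mean, on both duplicate plates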;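 note: plate controls were buffer only IC0 wells for no effect and SID17386958 at its maximal inhibitory level for full effect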
Starred values were filed as active, the others as inactive; i = inactive; / = no result given.

SMILES	KCNK9 inh	hERG protect	KCNQ1 pot	KCNQ1 inh	KCNK3 block	KCNK9 inh conf	Kir2-1 spec	KCNK9 uninduced
Cc1cccc(N/C=C/C(=O)c2ccc(Cl)cc2)c1	i	-0.4	i	i	i	/	/	/
C=Cc1ccc(Cn2nc(-c3ccc(C)cc3)ccc2=O)cc1	i	-4.7	i	i	i	i	i	i
Nc1ccc(-c2nc3nc(N)nc(N)c3nc2-c2ccc(N)cc2)cc1	i	-11.0	i	i	i	/	/	/
CCOc1ccc(/C=N/NC(=O)Cc2csc(Nc3cccc(C(F)(F)F)c3)n2)c(OCC)c1	i	-5.2	i	i	i	/	/	/
CCCCC(CC)C(=O)Nc1ccc(C#N)cc1 (stereo not drawn)	i	-2.0	i	i	i	/	/	/
COCCn1c(SCC(=O)Nc2cc(C)on2)nc2cc(Cl)ccc2c1=O	/	/	/	/	i	/	/	/
O=C1CCCCN1CCC(=O)N1CCCC(N2CCN(c3ccccc3)CC2)C1 (stereo not drawn)	i	-10.7	i	i	i	/	/	/
COc1cccc(CNC(=O)C(Cc2ccccc2)n2cccc2)c1 (stereo not drawn)	i	-13.7	i	i	i	i	i	i
COc1ccc(-c2[nH]ncc2CNCC(C)(C)N2CCOCC2)cc1F	i	-1.2	i	i	i	/	/	/
Cc1nnc2n(-c3ccccc3)c(=O)c3c4c(sc3n12)COC(C)(C)C4	i	-4.2	i	i	i	/	/	/
COc1ccc(C(=O)OCC(=O)c2c[nH]c3ccccc23)c(OC)c1	/	/	/	/	i	/	/	/
Nc1ccc2c3c(cccc13)C(=O)N(c1ccccc1)C2=O	i	-42.0	i	i	i	/	/	/
CC1=NN(C(=O)COc2ccc(C)c(C)c2)C(O)(c2ccc(Cl)cc2)C1 (stereo not drawn)	-13.8*	-5.1	i	i	i	50.0%*	i	35.0%*
COc1cccc(/C=C2\SC(=S)N(C(Cc3ccccc3)C(=O)O)C2=O)c1 (stereo not drawn)	i	-10.9	i	i	i	i	i	i
CCCN1CCC(=O)N(CCSc2ccc(C)cc2)CC1	i	-3.0	i	i	i	/	/	/
COc1ccc(OC)c(-n2c(SCC(=O)Nc3cccc(S(N)(=O)=O)c3)nc3ccccc3c2=O)c1	-12.8*	-9.0	i	i	i	56.5%*	i	34.5%*
O=C(Nc1ccc([N+](=O)[O-])cn1)c1ccc(Br)o1	i	-4.4	i	i	i	/	/	/
N/C(Cc1ccccc1)=N\OC(=O)c1cccc2ccccc12	-10.6*	-4.5	i	i	i	i	i	i
NC(=O)c1ccc[n+](Cc2ccc(-c3ccccc3)cc2)c1	i	-7.8	i	i	i	/	/	/
N#C/C(=C\c1ccc(Sc2nc3ccccc3[nH]2)o1)c1ccccc1	i	-6.1	i	13*	i	i	i	i
COc1cccc(C2CC(=O)N3CN(c4cccc(Cl)c4C)CSC3=C2C#N)c1OC (stereo not drawn)	i	-12.3	i	i	i	i	i	i
Cc1ccc(S(=O)(=O)N(CCO)Cc2ccccc2)cc1	i	-0.9	i	i	i	/	/	/
COc1ccc(-n2c(CCc3ccccc3)nnc2SCC(=O)NCc2ccccc2)cc1	i	-16.1	i	i	i	i	i	i
CC(C)c1ccc(-c2nn(-c3ccccc3)cc2C2C(C#N)=C(N)OC3=C2C(=O)CC(C)(C)C3)cc1 (stereo not drawn)	i	-17.3	i	i	i	/	/	/
O=C(NN1C(=O)/C(=C/c2ccc(O)cc2)SC1=S)c1ccccc1O	i	-1.7	i	i	i	/	/	/
SMILES	KCNK9 inh	hERG protect	KCNQ1 pot	KCNQ1 inh	KCNK3 block	KCNK9 inh conf	Kir2-1 spec	KCNK9 uninduced
FC(F)(F)c1ccc(/C=N/N2CCN(Cc3cccc4ccccc34)CC2)cc1	i	-13.9	i	i	i	/	/	/
Cc1ccc(S(=O)(=O)n2nccc2-c2c(-c3ccc(Cl)cc3)noc2C)cc1	-11.7*	-7.4	i	i	i	i	i	36.5%*
O=C(/C=C/c1ccccc1)NC(NC(=S)Nc1ccc(Cl)cc1Cl)C(Cl)(Cl)Cl (stereo not drawn)	i	-12.8	i	i	i	i	i	i
COc1ccc(OC)c(NC(=O)Nc2ccc3c(c2)OCO3)c1	i	0.8	i	i	i	/	/	/
CCn1cc(C(=O)NCCCOC(C)C)c(=O)c2cc(S(=O)(=O)N3CCC(C)CC3)ccc21	i	0.5	i	i	i	/	/	/
Cc1ccc(-n2c(=O)c3sccc3n(CC(=O)N3CCCC3)c2=O)cc1	i	-2.4	i	i	i	/	/	/
COc1ccc(-c2nn(-c3ccccc3)cc2CNC(=O)c2cccc([N+](=O)[O-])c2)cc1	-11*	-9.4	i	i	i	51.5%*	i	30.0%*
O=c1cc(C(O)C[N+](=O)[O-])occ1OCc1ccccc1 (stereo not drawn)	i	-10.5	i	i	i	/	/	/
CC(Oc1ccccc1)C(=O)Nc1ccc(C(N)=O)cc1 (stereo not drawn)	i	-0.6	i	i	i	/	/	/
CCOC(=O)C1C(=O)C=C(/C=C/c2ccc(N(C)C)cc2)CC1c1ccccc1 (stereo not drawn)	-8.21*	-27.5	i	8*	i	46.5%*	37.5%*	64.5%*
CCN(CC)S(=O)(=O)c1ccc(N2CCOCC2)c(NC(=O)c2cccc3ccccc23)c1	i	-13.9	i	i	i	/	/	/
O=C(NC1CCN(Cc2ccccc2)CC1)c1cccc(Br)c1	i	-11.3	i	i	i	/	/	/
Cc1ccc(-c2csc(NC(=O)c3ccc(-c4ccccc4)cc3)n2)o1	-9.75*	-15.3	i	i	i	i	i	i
CC12CCC(=O)C=C1CCC1C2CCC2(C)C1CC1C3C(=O)N(Cc4ccccc4)C(=O)C3CC(=O)C12 (stereo not drawn)	/	/	/	/	i	/	/	/
